Data: ChEMBL document CHEMBL4330069, “Boosting the efficacy of anti-MRSA β-lactam antibiotics via an easily accessible, non-cytotoxic and orally bioavailable FtsZ inhibitor” (Eur J Med Chem, 2019)
Converted amounts (≈) assume the structure as drawn.

How the values were obtained:
Staphylococcus aureus [1] = assay: Antibacterial activity against Staphylococcus aureus ATCC 29213 after 20 hrs; format: functional; details: ATCC 29213, 20 h
Outline: (§1)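 Broth microdilution MIC per CLSI guidelines, compounds dissolved in DMSO. Resistant mutants were selected by serial passage of ATCC 29213 in LB at 37 °C with shaking at 250 rpm. Each 20 h culture started at half the MIC, and the concentration was doubled at each transfer. Growth inhibition was read by eye, in duplicate.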

Staphylococcus aureus [2] = assay: Antibacterial activity against Staphylococcus aureus ATCC 29213 harboring FtsZ 32 mutation after 20 hrs; format: functional; details: ATCC 29213, 20 h; outline: as §1
Staphylococcus aureus [3] = assay: Antibacterial activity against multidrug-resistant Staphylococcus aureus isolate 1344 by broth microdilution assay; format: functional
Outline: (§2)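 Broth microdilution MIC per CLSI guidelines against clinical MRSA isolates, for β-lactams and test compound alone and in combination. Compounds were dissolved in DMSO. Growth was read by eye, in duplicate. FIC index = FIC(compound) + FIC(drug); synergy defined as FIC index ≤0.5.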

Staphylococcus aureus [4] = assay: Antibacterial activity against multidrug-resistant Staphylococcus aureus isolate 3267 by broth microdilution assay; format: functional; outline: as §2
Staphylococcus aureus [5] = assay: Antibacterial activity against multidrug-resistant Staphylococcus aureus isolate 3580 by broth microdilution assay; format: functional; outline: as §2
Staphylococcus aureus [6] = assay: Synergistic antibacterial activity against multidrug-resistant Staphylococcus aureus isolate 256 in presence of amoxicillin by broth microdilution assay; format: functional
Outline: (§3)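 CLSI broth microdilution on clinical MRSA isolates. MICs were measured for the β-lactam alone, the test agent alone and the two combined. Compounds were dissolved in DMSO, and growth inhibition was scored by eye. FIC index is the sum, over both agents, of MIC in combination divided by MIC alone. An FIC index ≤0.5 was taken as synergy.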

Staphylococcus aureus [7] = assay: Synergistic antibacterial activity against multidrug-resistant Staphylococcus aureus isolate 3411 in presence of amoxicillin by broth microdilution assay; format: functional; outline: as §3
Staphylococcus aureus [8] = assay: Synergistic antibacterial activity against multidrug-resistant Staphylococcus aureus isolate 1136 in presence of amoxicillin by broth microdilution assay; format: functional; outline: as §2
Staphylococcus aureus [9] = assay: Synergistic antibacterial activity against multidrug-resistant Staphylococcus aureus isolate 3580 in presence of amoxicillin by broth microdilution assay; format: functional
Staphylococcus aureus [10] = assay: Synergistic antibacterial activity against multidrug-resistant Staphylococcus aureus isolate 1344 in presence of methicillin by broth microdilution assay; format: functional
Outline: (§4)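 Clinical MRSA isolate panel; compound and β-lactam tested alone and in combination by CLSI broth microdilution, compounds dissolved in DMSO, growth inhibition scored by eye, run in duplicate. FIC index = FIC(compound) + FIC(drug), each the MIC in combination divided by the MIC alone; an index ≤ 0.5 was called synergy.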

Staphylococcus aureus [11] = assay: Synergistic antibacterial activity against multidrug-resistant Staphylococcus aureus isolate 2895 in presence of methicillin by broth microdilution assay; format: functional; outline: as §3
Staphylococcus aureus [12] = assay: Synergistic antibacterial activity against multidrug-resistant Staphylococcus aureus isolate 1749 in presence of methicillin by broth microdilution assay; format: functional; outline: as §4
Staphylococcus aureus [13] = assay: Synergistic antibacterial activity against multidrug-resistant Staphylococcus aureus isolate 254 in presence of cloxacillin by broth microdilution assay; format: functional; outline: as §3
Staphylococcus aureus [14] = assay: Synergistic antibacterial activity against multidrug-resistant Staphylococcus aureus isolate 757 in presence of cloxacillin by broth microdilution assay; format: functional
Staphylococcus aureus [15] = assay: Synergistic antibacterial activity against multidrug-resistant Staphylococcus aureus isolate 1717 in presence of cloxacillin by broth microdilution assay; format: functional; outline: as §4
Staphylococcus aureus [16] = assay: Synergistic antibacterial activity against multidrug-resistant Staphylococcus aureus isolate 774 in presence of cloxacillin by broth microdilution assay; format: functional
Staphylococcus aureus [17] = assay: Synergistic antibacterial activity against multidrug-resistant Staphylococcus aureus isolate 85 in presence of cloxacillin by broth microdilution assay; format: functional
Staphylococcus aureus [18] = assay: Synergistic antibacterial activity against multidrug-resistant Staphylococcus aureus isolate 2490 in presence of cefuroxime by broth microdilution assay; format: functional; outline: as §4
Staphylococcus aureus [19] = assay: Synergistic antibacterial activity against multidrug-resistant Staphylococcus aureus isolate 254 in presence of cefuroxime by broth microdilution assay; format: functional; outline: as §3
Staphylococcus aureus [20] = assay: Synergistic antibacterial activity against multidrug-resistant Staphylococcus aureus isolate 757 in presence of cefuroxime by broth microdilution assay; format: functional
Staphylococcus aureus [21] = assay: Synergistic antibacterial activity against multidrug-resistant Staphylococcus aureus isolate 417 in presence of meropenem by broth microdilution assay; format: functional
Staphylococcus aureus [22] = assay: Synergistic antibacterial activity against multidrug-resistant Staphylococcus aureus isolate 774 in presence of meropenem by broth microdilution assay; format: functional
Staphylococcus aureus [23] = assay: Synergistic antibacterial activity against multidrug-resistant Staphylococcus aureus isolate 200 in presence of meropenem by broth microdilution assay; format: functional; outline: as §4
Staphylococcus aureus [24] = assay: Synergistic antibacterial activity against multidrug-resistant Staphylococcus aureus isolate 2919 assessed as fractional Inhibitory concentration index in presence of amoxicillin by broth microdilution assay; format: functional
Staphylococcus aureus [25] = assay: Synergistic antibacterial activity against multidrug-resistant Staphylococcus aureus isolate 85 assessed as fractional Inhibitory concentration index in presence of amoxicillin by broth microdilution assay; format: functional
Staphylococcus aureus [26] = assay: Synergistic antibacterial activity against multidrug-resistant Staphylococcus aureus isolate 1402 assessed as fractional Inhibitory concentration index in presence of methicillin by broth microdilution assay; format: functional
Outline: (§5)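 CLSI broth microdilution run on clinical MRSA isolates with each β-lactam alone, the test agent alone, and the two combined; agents dissolved in DMSO. Growth inhibition was read by eye. FIC index = FIC(compound) + FIC(β-lactam), where each FIC is the MIC in combination divided by the MIC alone. An index ≤0.5 was taken as synergy.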

Staphylococcus aureus [27] = assay: Synergistic antibacterial activity against multidrug-resistant Staphylococcus aureus isolate 2919 assessed as fractional Inhibitory concentration index in presence of methicillin by broth microdilution assay; format: functional
Staphylococcus aureus [28] = assay: Synergistic antibacterial activity against multidrug-resistant Staphylococcus aureus isolate 417 assessed as fractional Inhibitory concentration index in presence of cloxacillin by broth microdilution assay; format: functional
Staphylococcus aureus [29] = assay: Synergistic antibacterial activity against multidrug-resistant Staphylococcus aureus isolate 1136 assessed as fractional Inhibitory concentration index in presence of cloxacillin by broth microdilution assay; format: functional; outline: as §5
Staphylococcus aureus [30] = assay: Synergistic antibacterial activity against multidrug-resistant Staphylococcus aureus isolate 3332 assessed as fractional Inhibitory concentration index in presence of meropenem by broth microdilution assay; format: functional
Staphylococcus aureus [31] = assay: Synergistic antibacterial activity against multidrug-resistant Staphylococcus aureus isolate 2895 assessed as fractional Inhibitory concentration index in presence of meropenem by broth microdilution assay; format: functional
Staphylococcus aureus [32] = assay: Synergistic antibacterial activity against multidrug-resistant Staphylococcus aureus isolate 1402 assessed as fractional Inhibitory concentration index in presence of meropenem by broth microdilution assay; format: functional; outline: as §5
Staphylococcus aureus [33] = assay: Synergistic antibacterial activity against multidrug-resistant Staphylococcus aureus isolate 774 assessed as fractional Inhibitory concentration index in presence of meropenem by broth microdilution assay; format: functional
[34] = AUC (0 to infinity) in Sprague-Dawley rat at 50 mg/kg, po by UPLC-MS/MS analysis; format: ADME, organism-based; design: dose 50 mg/kg, route oral, time infinity; details: in vivo
[35] = Oral bioavailability in Sprague-Dawley rat at 50 mg/kg by UPLC-MS/MS analysis; format: ADME, organism-based; details: in vivo
Outline: (§6)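 Male Sprague–Dawley rats (250-280 g) dosed IV at 1 mg/kg or by oral feeding at 50 mg/kg. Jugular blood taken from 5 to 420 min (IV) or 2 to 600 min (oral). Plasma proteins precipitated with methanol, then analysed by UPLC-MS/MS with positive ESI. Parameters from non-compartmental analysis.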

[36] = Half life in Sprague-Dawley rat at 1 mg/kg, iv by UPLC-MS/MS analysis; format: ADME, organism-based; details: in vivo; outline: as §6

SMILES: CCCCCCCCCNc1ccc(F)c(C(N)=O)c1F
- MIC (Staphylococcus aureus [1]): 1 µg/mL (≈ 3.35 µM)
- MIC (Staphylococcus aureus [2]): 32 µg/mL (≈ 107 µM)
- MIC (Staphylococcus aureus [3]): 16 µg/mL (≈ 53.6 µM)
- MIC (Staphylococcus aureus [4]): 1020 µg/mL (≈ 3430 µM)
- MIC (Staphylococcus aureus [5]): 32 µg/mL (≈ 107 µM)
- MIC (Staphylococcus aureus [6]): 16 µg/mL
- MIC (Staphylococcus aureus [7]): 4 µg/mL
- MIC (Staphylococcus aureus [8]): 16 µg/mL
- MIC (Staphylococcus aureus [9]): 8 µg/mL
- MIC (Staphylococcus aureus [10]): 4 µg/mL
- MIC (Staphylococcus aureus [11]): 4 µg/mL
- MIC (Staphylococcus aureus [12]): 2 µg/mL
- MIC (Staphylococcus aureus [13]): 2 µg/mL
- MIC (Staphylococcus aureus [14]): 1 µg/mL
- MIC (Staphylococcus aureus [15]): 1 µg/mL
- MIC (Staphylococcus aureus [16]): 1 µg/mL
- MIC (Staphylococcus aureus [17]): 0.5 µg/mL
- MIC (Staphylococcus aureus [18]): 2 µg/mL
- MIC (Staphylococcus aureus [19]): 4 µg/mL
- MIC (Staphylococcus aureus [20]): 2 µg/mL
- MIC (Staphylococcus aureus [21]): 4 µg/mL
- MIC (Staphylococcus aureus [22]): 4 µg/mL
- MIC (Staphylococcus aureus [23]): 8 µg/mL
- fractional inhibitory concentration index (FICI) (Staphylococcus aureus [24]): 0.5
- fractional inhibitory concentration index (FICI) (Staphylococcus aureus [25]): 0
- fractional inhibitory concentration index (FICI) (Staphylococcus aureus [26]): 0.6
- fractional inhibitory concentration index (FICI) (Staphylococcus aureus [27]): 0.4
- fractional inhibitory concentration index (FICI) (Staphylococcus aureus [28]): 0.1
- fractional inhibitory concentration index (FICI) (Staphylococcus aureus [29]): 0.4
- fractional inhibitory concentration index (FICI) (Staphylococcus aureus [30]): 2.3
- fractional inhibitory concentration index (FICI) (Staphylococcus aureus [31]): 2.1
- fractional inhibitory concentration index (FICI) (Staphylococcus aureus [32]): 5
- fractional inhibitory concentration index (FICI) (Staphylococcus aureus [33]): 0.1
- AUC(0-inf) [34]: 10300 ng·h/mL
- bioavailability [35]: 13%
- half-life [36]: 5.5 h
